Results gathered from unrelated publications.
Target: Myosin light chain kinase, smooth muscle (MYLK, Homo sapiens, UniProt Q15746)

`C[C@@H](c1ccc(-n2cnc3c(N)ncnc32)cc1)N1CCc2nn(C)c(Cc3ccccc3)c2C1=O` gave a remaining binding of 94% (binding, competition with immobilised ligand; 0.1 µM).
With `c1cnn2ncc(-c3ccnc(N4CCC45COC5)n3)c2c1` the remaining binding was 84% (binding; 1 µM).
The remaining binding of `CS(=O)(=O)N1CCCC(NC(=O)[C@H](CCC2CCCCC2)NC(=O)c2ccc(CNC(=O)c3cnc4ccccn34)cc2)C1` (stereo partly drawn) is reported as 100% (cell-free assay, competition with immobilised ligand; 0.1 µM).
`Cc1cnc(Nc2ccc(C(=O)N3CCC(N4CCCC4)CC3)cc2)nc1-c1cc2ccccc2s1` has a remaining binding of 15% (binding, competition with immobilised ligand; 1 µM).
`C[C@@]1(Cc2ccc(C#N)cc2)C(=O)N(c2cc(Cl)cc(Cl)c2)c2ncc(C(=O)NC3(c4nc(C5CCC5)no4)CC3)n21` has a remaining binding of 100% (cell-free assay, competition with immobilised ligand; 1 µM).
For `C=CC(=O)N1CCC(C(=O)NCC(=O)N2CCN(c3nc(-c4cnc(N)nc4C(F)F)nc(N4CCOCC4)n3)CC2)CC1`, the remaining binding was 61% (binding, competition with immobilised ligand; 1 µM).
The remaining binding of `CN(CCCC(F)(F)F)c1nccc(-c2cnn3ncccc23)n1` is reported as 100% (binding; 1 µM).
For `Nc1ncc2c(n1)-c1c([nH]c3ccc(C#CC4CC4)cc13)CCCC2`, the remaining binding was 92% (binding, competition with immobilised ligand; 1 µM).
With `O=C(NCC1CCOCC1)c1n[nH]cc1NC(=O)c1c(F)cccc1F` the remaining binding was 70% (binding, competition with immobilised ligand; 1 µM).
For `C[C@H]1CCN(c2nccc(-c3cnn4ncccc34)n2)C1`, the remaining binding was 91% (binding; 1 µM).
For `FC(F)(F)c1ccc2c(c1)nc(-c1cccnc1)n2C1CC1`, the remaining binding was 100% (cell-free assay, competition with immobilised ligand; 1 µM).
The remaining binding of `N[C@H]1CCN(c2nccc(-c3cnn4ncccc34)n2)C1` is reported as 81% (binding; 1 µM).
With `O=C(NCCCN1CCOCC1)c1ccc(Nc2ncc(Cl)c(-c3ccc(Cl)s3)n2)cc1` the remaining binding was 89% (binding, competition with immobilised ligand; 1 µM).
`COc1ccnn2ncc(-c3ccnc(N(C)C)n3)c12` gave a remaining binding of 100% (binding; 1 µM).
With `CNC(=O)[C@@H]1CC[C@@H](n2c(-c3ccc4cnccc4c3)nc3ccc(C(=O)NCc4cccc(C(N)=O)c4)cc32)C1` the remaining binding was 100% (binding, competition with immobilised ligand; 1 µM).
With `O=C(O)[C@@H]1[C@@H](Cn2nnc3ccccc3c2=O)CC[C@H]1C(=O)c1ccc(OCCC2CCOCC2)cc1` the remaining binding was 100% (cell-free assay, competition with immobilised ligand; 1 µM).
The remaining binding of `CCN1CCN(Cc2ccc(C(=O)Nc3ccc(C)c(Oc4ccc5c(c4)CC(=O)N5)c3)cc2C(F)(F)F)CC1` is reported as 100% (binding, competition with immobilised ligand; 1 µM).
`O=C(NCc1ncc(C(F)(F)F)cc1Cl)c1ccc2c(c1)C1(CCS(=O)(=O)CC1)[C@H](C1CC1)N2S(=O)(=O)c1ccc(F)cc1` has a remaining binding of 77% (cell-free assay, competition with immobilised ligand; 1 µM).
`O=C(NCCCN1CCOCC1)c1ccc(Nc2nccc(-c3cc4ccccc4s3)n2)cc1` gave a remaining binding of 94% (binding, competition with immobilised ligand; 1 µM).
`CN(c1nccc(-c2cnn3ncccc23)n1)C1CC1` has a remaining binding of 100% (binding; 1 µM).
The remaining binding of `Cc1cc(C)c(-n2ccn3nc(-c4cccnc4)cc23)cc1NC(=O)c1cc(C#N)cc(S(F)(F)(F)(F)F)c1` is reported as 57.7% (cell-free assay, competition with immobilised ligand; 0.1 µM).
